The results in this text go back to PubChem BioAssay.

Calls of active or inactive are those of the source.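 The calls were made as follows, unless noted: active = viability at or under a set limit in both replicates, limit being median viability minus 3 SD (cut at about 48% in these data, passing the limit was not always enough); inconclusive = at or under the limit in just one replicate; inactive = at or above the limit in both replicates.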

A short description of test [1]: reduced viability of SK-BR-3 breast cancer cells – cell-based, 24 h, human, pilot screen (AID 572;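 active = viability at or below 10% of carrier control in both of two separate runs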;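 also: compound exposure lasted between 18 and 24 h rather than exactly 24 h; 100% = carrier-treated control wells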). The settings on record: SK-BR-3 viability, CellTiter-Glo luminescence, at 10 µM, stronger effect = lower value.
Test [2] is described as follows: HUVEC growth inhibition – cell-based, human, primary screen (AID 575;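 active = viability at or below 30% in both replicate assays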;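 also: 100% = median of untreated cell wells with 0.1% DMSO on each plate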). The settings on record: HUVEC proliferation, CellTiter-Glo luminescence, 72 h; at 10 µM; stronger effect = lower value. Summed up: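 Material: primary human umbilical vein endothelial cells / Schedule: 72 h exposure, 37 °C, 5% CO2, 30 min RT equilibration / Signal: ATP-based CellTiter-Glo luminescent read / Read-out basis: percent of median DMSO-control luminescence / Control set: 32 DMSO-only cell-control wells (high), 32 MePR drug-control wells (low) per plate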
Background: ATP-based viability assays read luminescence as a measure of living cells.

Test [3] in a line: H69AR cell proliferation blockers – human, duplicate replicates, primary screen (AID 580).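 Also: 100% = mean luminescence of untreated wells and 0% = no signal.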 The settings on record: H69AR lung tumor cells viability, ATP luminescence, 72 h; at 10 µM; stronger effect = lower value.
Test [4] can be described thus: MRP1 drug-resistance reversers in H69AR cells – cell-based, doxorubicin co-treatment, pilot screen (AID 601;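 active = viability loss from added drug above about 55%, and viability with drug at most 40%, in both replicates, limit read from the data, passing the limit was not always enough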). The settings on record: CellTiter-Glo, 72 h, at 10 µM; for differential viability (reversal): stronger effect = higher value.
Test [5] in a line: yeast transport mutant growth inhibition pilot in 384-well plates, post-Golgi transport modulator project (AID 636; in the data active = inhibition above about 31%). The settings on record: absorbance 615 nm, about 18 h, stronger effect = higher value.
The nature of test [6]: growth suppression of yeast trafficking mutant, preliminary HTS, modulators of trafficking downstream of Golgi apparatus project, 1536-format plate, OD 615 nm (AID 637; in the data active = inhibition above about 30%). The settings on record: yeast transport mutant growth, absorbance 615 nm, 18 h; stronger effect = higher value.
[7] abbreviates: H69AR cells + 2 uM doxorubicin, measured here: viability with 2 uM doxorubicin, stronger effect = lower value.
Setting [8] is: H69AR cells, compound alone cytotoxicity.

For orientation: viability means a read-out of living cells in per cent, often relative to untreated cells. By inhibition is commonly meant the change of the read-out against control, counted positive when it falls.

With `O=C(CN1C(=O)NC2(CCCCC2)C1=O)Nc1ccc(S(=O)(=O)N2CCOCC2)cc1`, the viability in test [1] is 124% (inactive); in test [2] it was 98.3% (inactive); in test [3] it was 96.3% (inactive); in test [4] (setting [7]), 82.7%; in test [4] (setting [8]), 96.3%. Besides, in test [4] (H69AR cells + 2 uM doxorubicin), the differential viability (reversal) is 13.6% (inactive). Further, the inhibition in test [5] was -3.38% (inactive); in test [6] it was 3.77% (inactive).
Take `COCCOC(=O)C1=C(C)NC(C)=C(C(=O)OC(C)C)C1c1cccc([N+](=O)[O-])c1` (centres undefined): the viability was 89% (inactive) in test [1]; 65.2% (inactive) in test [2]; 77.4% (inactive) in test [3]; 96.4% in test [4] (setting [7]); 77.4% in test [4] (setting [8]). The differential viability (reversal) in test [4] (H69AR cells + 2 uM doxorubicin) is -19% (inactive). The figures for the inhibition in test [5] and in test [6] were 1.56% (inactive) and 16.2% (inactive), respectively.
Consider `CCCCC(=O)Nc1ccc(NC(=O)C2CC2)nc1`, for which the viability was 91% (inactive) in test [1]; 108% (inactive) in test [2]; 101% (inactive) in test [3]; 106% in test [4] (setting [7]); 101% in test [4] (setting [8]). In test [4] (H69AR cells + 2 uM doxorubicin), the differential viability (reversal) was -4.46% (inactive). Moreover, the inhibition was -1.51% (inactive) in test [5] and -1.13% (inactive) in test [6].
Take `CC(C)CCNC(=O)C(C)N(Cc1ccc(F)cc1)C(=O)c1ccc(CN2CCCCC2)o1` (centres undefined): the viability was 72% (inactive) in test [1]; 108% (inactive) in test [2]; 95.4% (inactive) in test [3]; 95.5% in test [4] (setting [7]); 95.4% in test [4] (setting [8]). The differential viability (reversal) in test [4] (H69AR cells + 2 uM doxorubicin) is -0.095% (inactive). Further, the inhibition was -5.95% (inactive) in test [5] and -2.91% (inactive) in test [6].
`CC1(C)S[C@@H]2[C@H](NC(=O)[C@H](C(=O)O)c3ccsc3)C(=O)N2[C@H]1C(=O)O`: the viability in test [1] is 105% (inactive); in test [2], 91.5% (inactive); in test [3], 102% (inactive); in test [4] (setting [7]), 99.3%; in test [4] (setting [8]) it was 102%. In test [4] (H69AR cells + 2 uM doxorubicin), the differential viability (reversal) was 2.32% (inactive). The results for the inhibition in test [5] and in test [6] were -0.26% (inactive) and -0.17% (inactive), respectively.
Consider `O=C(O)c1ccc(COc2c(F)c(F)c(F)c(F)c2F)o1`, for which the viability in test [1] is 78% (inactive); in test [2], 106% (inactive); in test [3] it was 92.9% (inactive); in test [4] (setting [7]) it was 101%; in test [4] (setting [8]) it was 92.9%. In test [4] (H69AR cells + 2 uM doxorubicin), the differential viability (reversal) was -8.1% (inactive). Further, the figures for the inhibition in test [5] and in test [6] were 0.14% (inactive) and 19.4% (inactive), respectively.
Regarding `Cc1cccc(N2CCN(C(=O)C3CCCN(S(=O)(=O)c4c(C)noc4C)C3)CC2)c1C` (centres undefined), the viability is 78% (inactive) in test [1]; 53.1% (inactive) in test [2]; 81.9% (inactive) in test [3]; 79.7% in test [4] (setting [7]); 81.9% in test [4] (setting [8]). Also, the differential viability (reversal) in test [4] (H69AR cells + 2 uM doxorubicin) is 2.14% (inactive). Moreover, the inhibition in test [5] is -3.21% (inactive); in test [6], 0.83% (inactive).
With `Cc1nnc(SCC(=O)NCc2ccc3c(c2)OCO3)s1`, the viability in test [1] was 87% (inactive); in test [2] it was 103% (inactive); in test [3], 101% (inactive); in test [4] (setting [7]), 113%; in test [4] (setting [8]), 101%. Moreover, the differential viability (reversal) in test [4] (H69AR cells + 2 uM doxorubicin) is -12.3% (inactive). For the same compound, the inhibition is -2.33% (inactive) in test [5] and 5.82% (inactive) in test [6].
As for `CCc1cn([C@H]2C[C@H](O)[C@@H](CO)O2)c(=O)[nH]c1=O`, the viability in test [1] was 120% (inactive); in test [2], 93.2% (inactive); in test [3], 85.9% (inactive); in test [4] (setting [7]), 76.6%; in test [4] (setting [8]) it was 85.9%. Moreover, in test [4] (H69AR cells + 2 uM doxorubicin), the differential viability (reversal) was 9.33% (inactive). Further, the values for the inhibition in test [5] and in test [6] were -0.26% (inactive) and 7.5% (inactive), respectively.
Take `CN(C)CCOC(=O)C(c1ccccc1)C1(O)CCCC1` (centres undefined): the viability in test [1] is 127% (inactive); in test [2], 92.9% (inactive); in test [3], 102% (inactive); in test [4] (setting [7]) it was 97%; in test [4] (setting [8]), 102%. In addition, the differential viability (reversal) in test [4] (H69AR cells + 2 uM doxorubicin) was 4.65% (inactive). Also, the inhibition in test [5] was -1.43% (inactive); in test [6], 2.33% (inactive).
Turning to `O=C1CCC(C(=O)N(Cc2ccco2)C2(C(=O)NC3CCCC3)CCCCC2)N1` (centres undefined), the viability in test [1] was 94% (inactive); in test [2] it was 106% (inactive); in test [3] it was 87.7% (inactive); in test [4] (setting [7]), 96.1%; in test [4] (setting [8]), 87.7%. In addition, the differential viability (reversal) in test [4] (H69AR cells + 2 uM doxorubicin) was -8.42% (inactive). Also, the inhibition was -7.81% (inactive) in test [5] and -1.09% (inactive) in test [6].
In the case of `COC(=O)C1=C(N)Oc2cc(C)n(Cc3ccncc3)c(=O)c2C1c1cccnc1` (centres undefined), the viability in test [1] was 113% (inactive); in test [2], 86% (inactive); in test [3], 88.4% (inactive); in test [4] (setting [7]) it was 84.6%; in test [4] (setting [8]), 88.4%. Besides, the differential viability (reversal) in test [4] (H69AR cells + 2 uM doxorubicin) is 3.73% (inactive). The inhibition was -7.4% (inactive) in test [5] and 0.97% (inactive) in test [6].
For the compound `Cc1onc(-c2ccccc2)c1C(=O)NCCN1CCOCC1`, the viability in test [1] was 94% (inactive); in test [2] it was 102% (inactive); in test [3], 98% (inactive); in test [4] (setting [7]), 87.9%; in test [4] (setting [8]), 98%. In addition, in test [4] (H69AR cells + 2 uM doxorubicin), the differential viability (reversal) was 10.1% (inactive). Further, the inhibition in test [5] was -4.93% (inactive); in test [6], -4% (inactive).
With `O=C(O)C1CCCN1C(=O)c1cccs1` (centres undefined), the viability was 114% (inactive) in test [1]; 88.3% (inactive) in test [2]; 103% (inactive) in test [3]; 100% in test [4] (setting [7]); 103% in test [4] (setting [8]). Moreover, the differential viability (reversal) in test [4] (H69AR cells + 2 uM doxorubicin) was 3.11% (inactive). The inhibition in test [5] was 3.15% (inactive); in test [6], -2.58% (inactive).
Turning to `CN(C)c1ccc(NC(=O)Nc2cccc(Cl)c2)cc1`, the viability in test [1] is 83% (inactive); in test [2] it was 99.9% (inactive); in test [3], 88.7% (inactive); in test [4] (setting [7]), 84.7%; in test [4] (setting [8]) it was 88.7%. For the same compound, the differential viability (reversal) in test [4] (H69AR cells + 2 uM doxorubicin) was 3.98% (inactive). Further, the inhibition was -6.71% (inactive) in test [5] and 4.55% (inactive) in test [6].
For `CC1(C)SC2[C@H](NC(=O)C(NC(=O)N3CCNC3=O)c3ccccc3)C(=O)N2C1C(=O)O` (some centres undefined), the viability is 107% (inactive) in test [1]; 80.2% (inactive) in test [2]; 95.3% (inactive) in test [3]; 93.6% in test [4] (setting [7]); 95.3% in test [4] (setting [8]). In addition, the differential viability (reversal) in test [4] (H69AR cells + 2 uM doxorubicin) is 1.74% (inactive). For the same compound, the inhibition in test [5] was 0.26% (inactive); in test [6] it was 2.67% (inactive).
On to `CN1CCN(C(=O)c2ccc3c(=O)n(CCc4ccccc4)c(=S)[nH]c3c2)CC1`, for which the viability is 102% (inactive) in test [1]; 66.2% (inactive) in test [2]; 81.6% (inactive) in test [3]; 56.3% in test [4] (setting [7]); 81.6% in test [4] (setting [8]). Further, the differential viability (reversal) in test [4] (H69AR cells + 2 uM doxorubicin) is 25.3% (inactive). Moreover, the figures for the inhibition in test [5] and in test [6] were -1.95% (inactive) and -2.46% (inactive), respectively.
For the compound `CCOC(=O)C1CCCN(CC(=O)NC2CC2)C1` (centres undefined), the viability in test [1] is 112% (inactive); in test [2] it was 96.6% (inactive); in test [3], 88.2% (inactive); in test [4] (setting [7]), 89.7%; in test [4] (setting [8]), 88.2%. The differential viability (reversal) in test [4] (H69AR cells + 2 uM doxorubicin) was -1.56% (inactive). Moreover, the values for the inhibition in test [5] and in test [6] were -7.16% (inactive) and -2.91% (inactive), respectively.
